According to ChEMBL document CHEMBL4251609, “Substrate-derived triazolo- and azapeptides as inhibitors of cathepsins K and S” (Eur J Med Chem, 2018):
pKi: −log10 of the molar value. The source made the active and inactive calls. No cut-off for these calls is given here. Starred links: 1 amine or outer side, 2 acyl side, 3 side chain; linkers in the order of their positions; H or OH if unused. Non-standard residues stand in square brackets, D forms with d. Residues, ends and D or L forms follow the SMILES beside them. Tyr(3-NO2) = N[C@@H](Cc1ccc(O)c([N+](=O)[O-])c1)C(=O)O; X1 = O=C([C@H](Cc1ccccc1)n1cc(CN[*:1])nn1)[*:2]; 4Abz = Nc1ccc(C(=O)O)cc1

Key:
[1] = biological target: T1, Cathepsin K (Homo sapiens) (UniProt P43235); assay: Inhibition of human cathepsin K […] activity assessed as normalized bradykinin equivalents ratio at 1 uM pre-incubated for 15 mins before bradykinin substrate addition by competitive enzyme immunoassay (reference value: <0.5%); set-up: scale not given: the % may be the effect or the level left
T1 sequence (whole entry): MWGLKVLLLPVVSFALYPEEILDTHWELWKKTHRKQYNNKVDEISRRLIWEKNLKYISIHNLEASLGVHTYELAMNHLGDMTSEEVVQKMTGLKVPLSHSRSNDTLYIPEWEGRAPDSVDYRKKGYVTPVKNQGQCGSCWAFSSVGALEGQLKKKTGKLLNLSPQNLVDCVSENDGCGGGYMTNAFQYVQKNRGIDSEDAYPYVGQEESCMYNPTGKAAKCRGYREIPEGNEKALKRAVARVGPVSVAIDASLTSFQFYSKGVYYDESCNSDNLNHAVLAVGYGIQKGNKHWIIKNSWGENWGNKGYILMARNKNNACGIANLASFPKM

[2] = biological target: T1, Cathepsin K (Homo sapiens); assay: Inhibition of human cathepsin K […] activity assessed as normalized bradykinin equivalents ratio at 1 uM pre-incubated for 15 mins before kallidin substrate addition by competitive enzyme immunoassay (reference value: <0.5%); set-up: scale not given: the % may be the effect or the level left
[3] = biological target: T2, Trypsin (Homo sapiens) (UniProt P07477+P07478+P35030); assay: Inhibition of trypsin (unknown origin) incubated for 30 mins using Abz-Thr-Pro-Arg-Ser-Ala-Leu-Gln-EDDnp substrate; type: protein assay
[4] = species on record: Homo sapiens; assay: Inhibition of chymotrypsin (unknown origin) incubated for 30 mins using Abz-Thr-Pro-Phe-Ser-Gly-Gln-EDDnp substrate
[5] = biological target: T3, Neutrophil elastase (Homo sapiens) (UniProt P08246); assay: Inhibition of human neutrophil elastase incubated for 30 mins using Abz-Ala-Pro-Glu-Glu-Ile-Met-Arg-Arg-Gln-(3-NO2-Tyr) substrate
T3 sequence (whole entry): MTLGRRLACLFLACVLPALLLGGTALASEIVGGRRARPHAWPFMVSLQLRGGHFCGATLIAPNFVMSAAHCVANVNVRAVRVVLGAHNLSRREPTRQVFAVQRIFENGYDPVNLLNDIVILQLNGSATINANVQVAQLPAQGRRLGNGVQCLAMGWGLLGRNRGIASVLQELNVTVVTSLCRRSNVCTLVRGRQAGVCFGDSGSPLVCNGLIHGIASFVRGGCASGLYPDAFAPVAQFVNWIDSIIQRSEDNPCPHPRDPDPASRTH

[6] = biological target: 72 kDa type IV collagenase (Homo sapiens) (UniProt P08253); assay: Inhibition of human recombinant MMP-2 expressed in CHO cells incubated for 30 mins by Mca-Arg-Pro-Pro-Gly-Phe-Ser-Ala-Phe-Lys(Dnp) substrate; type: cell-based
[7] = biological target: Cathepsin D (Homo sapiens) (UniProt P07339); assay: Inhibition of human cathepsin D incubated for 30 mins using Mca-Gly-Lys-Pro-Ile-Leu-Phe-Phe-Arg-Leu-Lys(Dnp)-D-Arg-NH2 substrate
[8] = biological target: T4, Pro-cathepsin H (Homo sapiens) (UniProt P09668); assay: Inhibition of human cathepsin H using fluorogenic AMC-derived peptide substrate assessed as reduction in residual activity preincubated for 30 mins followed by substrate addition
T4 sequence (whole entry): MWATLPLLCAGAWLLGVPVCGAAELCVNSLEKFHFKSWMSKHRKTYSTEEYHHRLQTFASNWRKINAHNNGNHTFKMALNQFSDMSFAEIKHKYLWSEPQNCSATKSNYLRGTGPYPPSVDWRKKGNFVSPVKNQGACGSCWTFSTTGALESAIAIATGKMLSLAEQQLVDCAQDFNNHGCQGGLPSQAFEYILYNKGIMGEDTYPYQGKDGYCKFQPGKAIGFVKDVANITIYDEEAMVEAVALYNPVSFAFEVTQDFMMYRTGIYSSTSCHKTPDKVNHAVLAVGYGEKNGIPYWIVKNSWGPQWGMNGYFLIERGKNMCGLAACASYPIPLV

[9] = biological target: Cathepsin B (Homo sapiens) (UniProt P07858); assay: Inhibition of human cathepsin B
[10] = biological target: T2, Trypsin (Homo sapiens); assay: Substrate activity of trypsin (unknown origin) assessed as compound hydrolysis; type: protein assay
Summary of the method: (§1)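 Compound was incubated with each protease and the incubation mixtures were analysed by RP-HPLC for proteolytic degradation of the compound.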

[11] = biological target: Cathepsin B (Homo sapiens) (UniProt P07858); assay: Substrate activity of human cathepsin B assessed as compound hydrolysis; summary of the method: as §1
[12] = biological target: T5, Cathepsin S (Homo sapiens, UniProt P25774); assay: Reversible inhibition of human cathepsin S at 20 uM preincubated for 30 mins followed by Biot-(PEG)2-Ahx-LeuValGly-DMK addition measured after 1 hr by chemiluminescence assay
Target sequence in this assay (P25774 115-331 limits assumed): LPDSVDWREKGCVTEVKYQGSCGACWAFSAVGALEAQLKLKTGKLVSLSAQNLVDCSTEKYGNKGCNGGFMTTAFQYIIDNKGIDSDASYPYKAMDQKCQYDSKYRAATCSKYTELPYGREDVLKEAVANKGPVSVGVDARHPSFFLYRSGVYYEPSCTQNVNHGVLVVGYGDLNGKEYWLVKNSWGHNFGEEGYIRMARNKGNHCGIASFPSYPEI

[13] = biological target: T5, Cathepsin S; assay: Reversible inhibition of human cathepsin S at 20 uM in presence of excess Z-LR-AMC
Target sequence in this assay (P25774 115-331 limits assumed): as above

[14] = biological target: T1, Cathepsin K (Homo sapiens); assay: Inhibition of human cathepsin K […] activity at 3 uM pre-incubated for 30 mins before bradykinin substrate addition by reverse-phase chromatography
[15] = biological target: T1, Cathepsin K (Homo sapiens); assay: Inhibition of human cathepsin K […] activity at 100 nM pre-incubated for 30 mins before bradykinin substrate addition by reverse-phase chromatography
[16] = biological target: T1, Cathepsin K (Homo sapiens); assay: Inhibition of human cathepsin K […] activity at 3 uM pre-incubated for 30 mins before Abz-Arg-Pro-Pro-Gly-Phe-Ser-Pro-Phe-Arg-(3-NO2-Tyr) substrate addition by reverse-phase chromatography
[17] = biological target: T1, Cathepsin K (Homo sapiens); assay: Inhibition of human cathepsin K […] activity at 100 nM pre-incubated for 30 mins before Abz-Arg-Pro-Pro-Gly-Phe-Ser-Pro-Phe-Arg-(3-NO2-Tyr) substrate addition by reverse-phase chromatography
[18] = biological target: T1, Cathepsin K (Homo sapiens); assay: Inhibition of human cathepsin K […] activity assessed as normalized bradykinin equivalents ratio at 5 uM pre-incubated for 15 mins before bradykinin substrate addition by competitive enzyme immunoassay (reference value: <0.5%); set-up: scale not given: the % may be the effect or the level left
[19] = biological target: T1, Cathepsin K (Homo sapiens); assay: Inhibition of human cathepsin K […] activity assessed as normalized bradykinin equivalents ratio at 5 uM pre-incubated for 15 mins before kallidin substrate addition by competitive enzyme immunoassay (reference value: <0.5%); set-up: scale not given: the % may be the effect or the level left
[20] = biological target: T5, Cathepsin S; assay: (§2) Reversible competitive inhibition of human cathepsin S using fluorogenic AMC-derived peptide substrate assessed as reduction in residual activity at pH 5.5 preincubated for 30 mins followed by substrate addition; details: for pKi: read-out: Ki
Summary of the method: (§3)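 Ki values for cathepsin S determined at pH 5.5 and again at pH 7.4, a pH at which this enzyme stays stable and active, to compare the two conditions.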
Target sequence in this assay (P25774 whole entry): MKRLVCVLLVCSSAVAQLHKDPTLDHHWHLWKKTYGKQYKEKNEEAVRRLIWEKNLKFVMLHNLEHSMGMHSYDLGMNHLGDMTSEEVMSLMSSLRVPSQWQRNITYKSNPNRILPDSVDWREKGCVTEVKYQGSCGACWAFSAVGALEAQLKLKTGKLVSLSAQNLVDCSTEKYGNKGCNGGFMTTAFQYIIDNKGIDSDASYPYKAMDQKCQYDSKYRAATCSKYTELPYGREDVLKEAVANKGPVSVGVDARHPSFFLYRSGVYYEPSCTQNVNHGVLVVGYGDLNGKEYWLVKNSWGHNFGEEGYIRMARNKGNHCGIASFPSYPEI

[21] = biological target: T5, Cathepsin S; assay: Reversible competitive inhibition of human cathepsin S using fluorogenic AMC-derived peptide substrate assessed as reduction in residual activity at pH 7.4 preincubated for 30 mins followed by substrate addition; details: for pKi: read-out: Ki; summary of the method: as §3
Target sequence in this assay (P25774 whole entry): as above

[22] = biological target: T6, Cathepsin K (Homo sapiens, UniProt P43235); assay: Reversible competitive inhibition of human cathepsin K using fluorogenic AMC-derived peptide substrate assessed as reduction in residual activity preincubated for 30 mins followed by substrate addition
T6 sequence (P43235 whole entry): T1 sequence (whole entry)
Summary of the method: (§4)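 Inhibition constants (Ki) determined at pH 5.5, with reversibility and competitive mode also assessed.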

[23] = biological target: T7, Procathepsin L (Homo sapiens, UniProt P07711); assay: Reversible competitive inhibition of human cathepsin L using fluorogenic AMC-derived peptide substrate assessed as reduction in residual activity preincubated for 30 mins followed by substrate addition; summary of the method: as §4
Target sequence in this assay (P07711 whole entry): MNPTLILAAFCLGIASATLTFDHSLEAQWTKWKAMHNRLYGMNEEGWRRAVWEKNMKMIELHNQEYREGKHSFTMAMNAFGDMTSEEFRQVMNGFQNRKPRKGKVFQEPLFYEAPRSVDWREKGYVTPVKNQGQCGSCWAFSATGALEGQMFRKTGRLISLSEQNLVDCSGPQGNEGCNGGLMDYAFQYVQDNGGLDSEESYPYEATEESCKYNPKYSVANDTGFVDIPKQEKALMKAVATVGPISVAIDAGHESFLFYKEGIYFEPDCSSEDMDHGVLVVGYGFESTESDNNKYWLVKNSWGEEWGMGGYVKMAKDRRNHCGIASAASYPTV

[24] = biological target: T8, Pro-cathepsin H (Homo sapiens, UniProt P09668); assay: Reversible competitive inhibition of human cathepsin H using fluorogenic AMC-derived peptide substrate assessed as reduction in residual activity preincubated for 30 mins followed by substrate addition
T8 sequence (P09668 whole entry): T4 sequence (whole entry)

[25] = biological target: T1, Cathepsin K (Homo sapiens); assay: Inhibition of human cathepsin K using fluorogenic AMC-derived peptide substrate assessed as reduction in residual activity preincubated for 30 mins followed by substrate addition
[26] = biological target: T7, Procathepsin L; assay: Inhibition of human cathepsin L using fluorogenic AMC-derived peptide substrate assessed as reduction in residual activity preincubated for 30 mins followed by substrate addition
Target sequence in this assay (P07711 114-333 limits assumed): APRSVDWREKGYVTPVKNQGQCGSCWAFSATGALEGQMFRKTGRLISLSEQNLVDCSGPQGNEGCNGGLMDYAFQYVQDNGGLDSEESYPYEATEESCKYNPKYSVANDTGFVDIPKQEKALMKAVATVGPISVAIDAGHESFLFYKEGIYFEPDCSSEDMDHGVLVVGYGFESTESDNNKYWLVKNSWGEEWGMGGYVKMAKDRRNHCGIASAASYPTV

[27] = biological target: T5, Cathepsin S; assay: Reversible inhibition of human cathepsin S at 600 uM preincubated for 30 mins followed by Biot-(PEG)2-Ahx-LeuValGly-DMK addition measured after 1 hr by chemiluminescence assay
Target sequence in this assay (P25774 115-331 limits assumed): as the sequence (P25774 115-331 limits assumed) above

[28] = biological target: T5, Cathepsin S; assay: as §2; summary of the method: as §3
Target sequence in this assay (P25774 115-331 limits assumed): as above

[29] = biological target: Cathepsin S (Mus musculus) (UniProt O70370); assay: Inhibition of cathepsin S in C57/Bl6 mouse spleen lysate using Z-Val-Leu-Arg-AMC as substrate at 10 uM preincubated for 30 mins followed by substrate addition; type: subcellular
[30] = biological target: T5, Cathepsin S; assay: Reversible inhibition of human cathepsin S at 600 uM in presence of excess Z-LR-AMC
Target sequence in this assay (P25774 115-331 limits assumed): as above

[31] = biological target: Cathepsin B (Mus musculus) (UniProt P10605); assay: Inhibition of cathepsin B in C57/Bl6 mouse spleen lysate using Z-Arg-Arg-AMC as substrate at 10 uM preincubated for 30 mins followed by substrate addition; type: subcellular
[32] = biological target: T5, Cathepsin S; assay: Inhibition of human cathepsin S using fluorogenic AMC-derived peptide substrate assessed as reduction in residual activity preincubated for 30 mins followed by substrate addition
Target sequence in this assay (P25774 115-331 limits assumed): as above

[33] = biological target: T6, Cathepsin K; assay: Inhibition of human cathepsin K
[34] = biological target: Cathepsin S (Mus musculus) (UniProt O70370); assay: Inhibition of cathepsin S in C57/Bl6 mouse spleen lysate using Z-Val-Leu-Arg-AMC as substrate at 100 uM preincubated for 30 mins followed by substrate addition; type: subcellular
[35] = biological target: Cathepsin B (Mus musculus) (UniProt P10605); assay: Inhibition of cathepsin B in C57/Bl6 mouse spleen lysate using Z-Arg-Arg-AMC as substrate at 100 uM preincubated for 30 mins followed by substrate addition; type: subcellular
[36] = biological target: T5, Cathepsin S; assay: Inhibition of human cathepsin S at 300 uM preincubated for 30 mins followed by Biot-(PEG)2-Ahx-LeuValGly-DMK addition measured after 1 hr by chemiluminescence assay
[37] = biological target: T5, Cathepsin S; assay: Reversible inhibition of human cathepsin S at 300 uM in presence of excess Z-LR-AMC

Chain of 72 kDa type IV collagenase (Homo sapiens) (P08253 110-660 limits assumed): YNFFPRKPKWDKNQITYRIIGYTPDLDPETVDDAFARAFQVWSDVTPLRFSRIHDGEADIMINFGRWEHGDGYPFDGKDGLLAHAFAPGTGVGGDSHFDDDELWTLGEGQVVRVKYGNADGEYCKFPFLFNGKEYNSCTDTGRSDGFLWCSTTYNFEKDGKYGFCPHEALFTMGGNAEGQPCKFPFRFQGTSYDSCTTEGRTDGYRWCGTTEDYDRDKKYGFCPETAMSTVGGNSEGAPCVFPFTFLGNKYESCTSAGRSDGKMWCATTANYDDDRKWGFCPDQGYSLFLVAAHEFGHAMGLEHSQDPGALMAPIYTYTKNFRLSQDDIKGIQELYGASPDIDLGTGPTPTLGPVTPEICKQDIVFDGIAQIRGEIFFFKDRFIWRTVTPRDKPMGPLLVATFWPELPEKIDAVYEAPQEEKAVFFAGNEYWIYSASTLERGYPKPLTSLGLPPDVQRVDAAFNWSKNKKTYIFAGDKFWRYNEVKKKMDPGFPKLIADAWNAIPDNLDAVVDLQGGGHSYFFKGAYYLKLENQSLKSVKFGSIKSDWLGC
Chain of Cathepsin D (Homo sapiens) (P07339 65-162 limits assumed): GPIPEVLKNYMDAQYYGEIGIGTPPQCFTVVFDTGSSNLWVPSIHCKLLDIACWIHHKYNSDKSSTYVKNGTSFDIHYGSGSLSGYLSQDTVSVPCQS
Chain of Cathepsin D (Homo sapiens) (P07339 169-412 limits assumed): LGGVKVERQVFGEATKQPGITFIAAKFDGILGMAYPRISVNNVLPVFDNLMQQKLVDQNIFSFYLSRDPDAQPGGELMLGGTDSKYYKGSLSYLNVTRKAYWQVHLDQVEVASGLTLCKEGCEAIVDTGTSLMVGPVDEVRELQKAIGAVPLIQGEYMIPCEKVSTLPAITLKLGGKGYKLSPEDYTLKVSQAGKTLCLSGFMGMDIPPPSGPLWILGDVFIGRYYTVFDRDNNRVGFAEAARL
Chain of Cathepsin B (Mus musculus) (P10605 80-333 limits assumed): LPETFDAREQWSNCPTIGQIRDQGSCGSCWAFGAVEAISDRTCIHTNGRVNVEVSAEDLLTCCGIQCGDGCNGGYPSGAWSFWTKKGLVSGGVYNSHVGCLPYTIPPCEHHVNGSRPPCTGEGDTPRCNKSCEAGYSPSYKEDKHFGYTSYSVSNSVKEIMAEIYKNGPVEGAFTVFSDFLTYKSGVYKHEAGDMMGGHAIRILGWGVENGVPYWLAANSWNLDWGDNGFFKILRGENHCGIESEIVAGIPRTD

Activity [1]	Activity [2]	inhibition [3]	inhibition [4]	inhibition [5]	inhibition [6]	inhibition [7]	inhibition [8]	inhibition [9]	pKi [22]	pKi [23]	Ki [24]	inhibition [25]	inhibition [26]	inhibition [28]	pKi [20]	pKi [21]	inhibition [32]	Structure (SMILES)	other results
< 0.5%	< 0.5%	–	–	–	–	–	–	–	–	–	–	–	–	–	–	–	–	CCCNC(=O)[C@H]1O[C@@H]1C(=O)N[C@H](C(=O)N1CCC[C@H]1C(=O)O)[C@@H](C)CC	–
–	–	inactive	inactive	inactive	inactive	inactive	inactive	inactive	6.10	4.66	Not Active	–	–	–	–	–	–	N=C(N)NCCC[C@H](NC(=O)[C@H](Cc1ccccc1)NC(=O)[C@@H]1CCCN1C(=O)[C@H](CO)NC(=O)[C@H](Cc1ccccc1)n1cc(CNC(=O)[C@@H]2CCCN2C(=O)[C@@H]2CCCN2C(=O)[C@H](CCCNC(=N)N)NC(=O)c2ccc(N)cc2)nn1)C(=O)N[C@@H](Cc1ccc(O)c([N+](=O)[O-])c1)C(N)=O (H-[4Abz]RPP[X1]SPFR[Tyr(3-NO2)]-NH2)	Activity [10]: Active; Activity [11]: Active; inhibition [12]: Active; inhibition [13]: inactive; inhibition [14]: Active; inhibition [15]: Active; inhibition [16]: Active; inhibition [17]: Active; Activity [18]: 100%; Activity [19]: 100%; Ki [20]: Not Active; Ki [21]: Not Active
–	–	inactive	inactive	inactive	inactive	inactive	Active	Active	8.52	8.30	–	Active	Active	Active	7.59	7.77	Active	CSCC[C@H](NC(=O)[C@@H]1CCCN1C(=O)[C@H](Cc1c[nH]cn1)NC(=O)[C@H](Cc1c[nH]c2ccccc12)NC(=O)[C@H](CCCNC(=N)N)NC(=O)CNC(C)=O)C(=O)NNC(=O)N[C@@H](C)C(=O)N1CCC[C@H]1C(=O)N[C@@H](Cc1c[nH]c2ccccc12)C(=O)N[C@@H](CCC(=O)O)C(=O)N[C@H](C)C(=O)N[C@H](CCCNC(=N)N)C(N)=O	inhibition [27]: Active; inhibition [29]: Active; inhibition [30]: inactive; inhibition [31]: inactive; pKi ([24]; read-out: Ki): 5.15
–	–	–	–	–	–	–	–	–	–	–	–	–	–	–	–	–	–	CC(C)(F)C[C@H](N[C@@H](c1ccc(-c2ccc(S(C)(=O)=O)cc2)cc1)C(F)(F)F)C(=O)NC1(C#N)CC1 [ODANACATIB]	pKi [33]: 9.74
100%	100%	–	–	–	–	–	–	–	–	–	–	–	–	–	–	–	–	CC(C)C[C@H](NC(=O)[C@@H]1O[C@H]1C(=O)O)C(=O)NCCCCN=C(N)N	inhibition [34]: Active; inhibition [35]: Active
–	–	inactive	inactive	inactive	inactive	inactive	inactive	inactive	5.00	4.52	Not Active	Active	Active	Active	4.82	4.38	Active	CSCC[C@H](NC(=O)[C@@H]1CCCN1C(=O)[C@H](Cc1c[nH]cn1)NC(=O)[C@H](Cc1c[nH]c2ccccc12)NC(=O)[C@H](CCCNC(=N)N)NC(=O)CNC(C)=O)C(=O)NCc1cn([C@@H](C)C(=O)N2CCC[C@H]2C(=O)N[C@@H](Cc2c[nH]c3ccccc23)C(=O)N[C@@H](CCC(=O)O)C(=O)N[C@H](C)C(=O)N[C@H](CCCNC(=N)N)C(N)=O)nn1	inhibition [36]: Active; inhibition [37]: inactive
